Assay outcomes as filed in PubChem.
LEDGF integ inh = blocks HIV-1 LEDGF/p75-dependent DNA integration. inhibition, % at 3.7 µM. TR-FRET IN-LEDGF/p75 DNA integration, Eu/Cy5. 370,000 compounds, 0.64% hits;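 active = inhibition above the screen-wide mean plus 3 SD, cut at about 13% in these data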;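 note: signal is the Cy5 over europium emission ratio at 671 and 618 nm; 0% = plate median of compound wells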
UHRF1 MBD2 ctr = blocks human UHRF1 binding to methylated DNA; UHRF1 binding to methylated oligo, TR-FRET; inhibition, % at 4.4 µM; 370,000 compounds, 0.75% hits; Q96T88; AID 687016; in the data active = inhibition above about 21%;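 note: UHRF1 SRA domain binding a hemimethylated CpG hairpin DNA probe; 0% = median of test compound wells and 100% = reference inhibitor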
SIAE inh = inhibitors of human sialic acid acetylesterase SIAE | SIAE FP-Rh probe binding, fluorescence polarization | Q9HAT2 | inhibition, % at 9.66 µM | 370,000 compounds, 0.69% hits | AID 1053197;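 active = inhibition above a cutoff: mean of compounds within the control limits plus 3 SD of those, cut at about 17% in these data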;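 note: 0% = plate median of compound wells and 100% = probe without SIAE protein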
TDP2 inh = blocks human TDP2 phosphodiesterase activity. O95551. recombinant TDP2, T5PNP hydrolysis, p-nitrophenol absorbance 415 nm. inhibition, % at 12.8 µM. 370,000 compounds, 0.34% hits;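 active = inhibition above the mean of all tested compounds plus 3 SD, set per campaign, cut at about 25% in these data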;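 note: 0% = DMSO with enzyme and 100% = buffer with substrate but no TDP2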
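Evaluation: % inhibition relative to enzyme-containing and enzyme-free wells. Material: recombinant human TDP2. Benchmarks: enzyme-free and DMSO wells. Timing: enzyme reaction with compound for 2 h at 37 °C. Compound dosing: 12.8 µM only. Measured by: p-Nitrophenol epi absorbance. Reagent: T5PNP substrate at 5 mM, a TopII-DNA adduct mimic. Replication: single well per compound.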
PRMT1 inh = inhibitors of human PRMT1; 370,000 compounds, 1.3% hits; inhibition, % at 2.79 µM; Q99873; recombinant PRMT1, activity-based probe fluorescence polarization;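 active = inhibition above about 21% made by adding two undisclosed values, limit read from the data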
MBD2 inh = inhibitors of human MBD2 binding to methylated oligonucleotide | Q9UBB5 | TR-FRET | inhibition, % at 4.4 µM | 370,000 compounds, 0.31% hits | AID 686964; in the data active = inhibition above about 13%
SIAE confirm = confirmation of human SIAE inhibitors. 2,300 compounds, 13% hits. SIAE FP-Rh activity-based probe, fluorescence polarization. inhibition, % at 9.66 µM. AID 1117263. shares compounds with SIAE inh;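 active = mean inhibition of the replicates above the hit cutoff set in the primary screen, cut at about 17% in these data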;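 note: 0% = SIAE with DMSO and probe and 100% = probe without SIAE; inhibitors lower polarization as more probe stays unbound to SIAE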
* = called active by the depositor. Shown are actives, neighbours in structure and some others; about 3.3% of the full set was active somewhere.

How did COc1ccc(NC(=O)N(C)C[C@H]2OCCCC[C@H](C)Oc3ccc(NC(=O)Nc4ccc5c(c4)OCO5)cc3C(=O)N([C@@H](C)CO)C[C@@H]2C)cc1 do in these assays?
LEDGF integ inh: 2; UHRF1 MBD2 ctr: -2; SIAE inh: 23*; TDP2 inh: -3; PRMT1 inh: 0; MBD2 inh: -5; SIAE confirm: 6

How did Cc1ccc2c(c1)c1c(n2CC(O)Cn2ccnc2C)C(=O)CCC1 (stereo not drawn) do in these assays?
LEDGF integ inh: -2; UHRF1 MBD2 ctr: -4; SIAE inh: 0; TDP2 inh: -1; PRMT1 inh: 1; MBD2 inh: -5

How did COc1ccccc1OCCSc1nc2ccccc2n1CC(N)=O do in these assays?
LEDGF integ inh: -1; UHRF1 MBD2 ctr: -1; SIAE inh: 17*; TDP2 inh: 18; PRMT1 inh: -3; MBD2 inh: -2; SIAE confirm: -2

What do the screens show for `COc1cccc(OCC(O)CN2CCN(c3ccc(Cl)cc3)CC2)c1` (stereo not drawn)?
LEDGF integ inh: 3; UHRF1 MBD2 ctr: 3; SIAE inh: 19*; TDP2 inh: -5; PRMT1 inh: -5; MBD2 inh: 0; SIAE confirm: 0

Results for CN1CCN(c2ccc(-c3csc(N4CCC(C(N)=O)CC4)n3)cc2)CC1 ?
LEDGF integ inh: -2; UHRF1 MBD2 ctr: 1; SIAE inh: 6; TDP2 inh: 2; PRMT1 inh: -5; MBD2 inh: 1

How did CN(C)C=Nc1ncc2c3ccccc3n(CCN(C)C)c2c1C#N do in these assays?
LEDGF integ inh: -2; UHRF1 MBD2 ctr: 2; SIAE inh: 5; TDP2 inh: 5; PRMT1 inh: -3; MBD2 inh: 1

How did COc1ccc(OCc2cc(C(=O)N3CCCC(O)C3)no2)c2ccccc12 (stereo not drawn) do in these assays?
LEDGF integ inh: 2; UHRF1 MBD2 ctr: -2; SIAE inh: 18*; TDP2 inh: 16; PRMT1 inh: 0; MBD2 inh: 1; SIAE confirm: 0

How did O=C(c1cc(C2CC2)on1)N(C1CCCCC1)C1CCCCC1 do in these assays?
LEDGF integ inh: 0; UHRF1 MBD2 ctr: 0; SIAE inh: -3; TDP2 inh: -10; PRMT1 inh: -2; MBD2 inh: 8

What do the screens show for `N#CC1=C2SCN(c3ccccc3)CN2C(=O)CC1c1cccs1` (stereo not drawn)?
LEDGF integ inh: 0; UHRF1 MBD2 ctr: -9; SIAE inh: -2; TDP2 inh: 11; PRMT1 inh: 19; MBD2 inh: 3

How did CC1=CC(C)(C)N2C(=O)C3(NCCc4c3[nH]c3ccccc43)c3cccc1c32 (stereo not drawn) do in these assays?
LEDGF integ inh: -4; UHRF1 MBD2 ctr: 0; SIAE inh: 18*; TDP2 inh: 5; PRMT1 inh: 5; MBD2 inh: 3; SIAE confirm: 4

What do the screens show for `O=C(Cc1cccs1)N/N=C/C=C\c1ccco1`?
LEDGF integ inh: 7; UHRF1 MBD2 ctr: 0; SIAE inh: 6; TDP2 inh: 3; PRMT1 inh: 11; MBD2 inh: 10

How did O=C(O)Cn1c(CCS(=O)(=O)c2ccc(Br)cc2)nc2ccccc21 do in these assays?
LEDGF integ inh: -8; UHRF1 MBD2 ctr: 4; SIAE inh: 29*; TDP2 inh: -1; PRMT1 inh: 4; MBD2 inh: 3; SIAE confirm: 4

How did CN1C(=O)C[C@@](C#N)(C(=O)N2CCCC2)[C@H]1c1ccccc1 do in these assays?
LEDGF integ inh: -1; UHRF1 MBD2 ctr: 0; SIAE inh: 0; TDP2 inh: 2; PRMT1 inh: 2; MBD2 inh: 1

How did COc1ccc(-c2nc3cccc(C)n3c2NCc2ccco2)cc1OC do in these assays?
LEDGF integ inh: 2; UHRF1 MBD2 ctr: -1; SIAE inh: 25*; TDP2 inh: -17; PRMT1 inh: 6; MBD2 inh: -6; SIAE confirm: 4
